MPTP block: mitochondrial permeability transition pore inhibitors, primary screen, biochemical, isolated mouse mitochondria, absorbance. Ca2+ swelling absorbance, 30 min. inhibition, % at 10 µM. 360,000 compounds, 1.4% hits. AID 602449, 2012;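 active = inhibition of 50% or more, scaled per plate between neutral and stimulator controls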;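 also: 0% = DMSO wells given calcium and 100% = 1 mM EGTA wells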
MT1-MMP act inh: blockers of MT1-MMP proenzyme processing, primary screen, HT1080 RFP-PRO-GFP cells, GFP/RFP fluorescence | Matrix metalloproteinase-14 (Homo sapiens), P50281 | GFP/RFP ratio fluorescence, overnight; percent of plate control window, DMSO zero | GFP/RFP ratio change, % at 20 µM | 360,000 compounds, 0.061% hits | AID 651647, 2012;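 active = GFP/RFP ratio change of at least 30% with cell ATP level not reduced by more than half and red fluorescence within 50% of control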
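Assay system: HT1080 RFP-PRO-GFP cells | Dosing: 20 µM single dose, 1% DMSO | Incubation: Cells overnight before dosing, compound overnight, 37 °C, 5% CO2 | Evaluation: GFP/RFP fluorescence ratio | Control set: DMSO-only wells and HT1080 RFP-L50D-GFP cell wells as references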
SKN-1 inh: suppressors of acrylamide-induced Pgst-4::GFP reporter in worms, primary screen, SKN-1 inhibitor project, whole organism, uHTS, GFP/RFP fluorescence ratio, strain VP596; inhibition, % at 21.8 µM; 360,000 compounds, 0.49% hits; C. elegans VP596 Pgst-4::GFP/RFP ratio, 24 h;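 active = interference check ratio from 0.5 to 1.5 plus GFP to RFP signal ratio inhibition reaching or exceeding a fixed threshold, cut at about 30% in these data, passing the limit was not always enough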
ATG4B inh: ATG4B protease inhibitors, primary screen, biochemical, fluorescence, uHTS; ATG4B cleavage of LC3-PLA2, NBD-HPC fluorescence, 1 h; Cysteine protease ATG4B (Homo sapiens), Q9Y4P1; AID 504462, 2011; 340,000 compounds, 0.51% hits; inhibition, % at 8.33 µM; in the data active = inhibition above about 40%
Target sequence (Q9Y4P1 whole entry, looked up): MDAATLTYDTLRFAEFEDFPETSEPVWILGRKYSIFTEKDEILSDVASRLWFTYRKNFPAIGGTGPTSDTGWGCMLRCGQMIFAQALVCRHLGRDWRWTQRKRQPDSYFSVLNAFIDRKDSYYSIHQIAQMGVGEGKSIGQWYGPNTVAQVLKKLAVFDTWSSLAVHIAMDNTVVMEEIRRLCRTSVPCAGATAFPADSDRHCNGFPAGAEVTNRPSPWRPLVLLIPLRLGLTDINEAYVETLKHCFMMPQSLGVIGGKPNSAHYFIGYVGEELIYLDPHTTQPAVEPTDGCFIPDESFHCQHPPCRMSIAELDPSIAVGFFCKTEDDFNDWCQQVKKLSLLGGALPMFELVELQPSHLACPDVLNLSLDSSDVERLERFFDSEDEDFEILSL
MPTP counter: fluorescence retest of MPTP screen hits in isolated mitochondria, single concentration; shares compounds with MPTP block; membrane potential, Rhodamine 123 fluorescence; inhibition, % at 10 µM; 5,000 compounds, 78% hits; AID 624504, 2012; in the data active = inhibition above about 22%;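 also: 0% = DMSO vehicle and 100% = positive control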
MPTP swell DR: mitochondrial permeability transition pore inhibitors, dose response, biochemical, absorbance, uHTS hits. shares compounds with MPTP block. isolated mitochondria swelling. IC50, µM. 780 compounds, 58% hits. AID 651561, 2012; in the data active = IC50 below about 20 µM
MPTP counter DR: fluorescent counter-screen in isolated mitochondria, dose response, counter-screen for MPTP inhibitor project, biochemical, fluorescence, uHTS hits | shares compounds with MPTP block | isolated mitochondria counterscreen, fluorescence read-out | IC50, µM | 780 compounds, 49% hits | AID 651564, 2012; in the data active = IC50 below about 80 µM
* hit, by the source's call. Shown are actives, neighbours in structure and some others; about 2.3% of the full set was active somewhere.

Results for O=C(NC(NC(=S)Nc1cccc(C(=O)O)c1)C(Cl)(Cl)Cl)OCc1ccccc1 (stereo unspecified) ?
MPTP block: 0; MT1-MMP act inh: 3; SKN-1 inh: -10; ATG4B inh: -3

Results for CCc1ccc(NC(=O)COC(=O)C2(c3ccc(Cl)cc3)CCCC2)cc1 ?
MPTP block: 65*; MT1-MMP act inh: -7; SKN-1 inh: 8; ATG4B inh: 9; MPTP counter: 75*

How did CC1CCCN(c2nc3ccccc3nc2C(C#N)S(=O)(=O)c2cccs2)C1 (stereo unspecified) do in these assays?
MPTP block: 93*; MT1-MMP act inh: -33; SKN-1 inh: -18; ATG4B inh: 29; MPTP counter: 67*

What do the screens show for `CCOC(=O)C1(CC2CCCCO2)CCN(Cc2cc3ccccc3[nH]2)CC1` (stereo unspecified)?
MPTP block: -1; MT1-MMP act inh: -14; SKN-1 inh: -10; ATG4B inh: 25

How did CC(C)(C)NCC(O)COc1ccccc1C1CCCC1 (stereo unspecified) do in these assays?
MPTP block: 95*; MT1-MMP act inh: -1; SKN-1 inh: 3; ATG4B inh: 7; MPTP counter: -10; MPTP swell DR: 6.8*; MPTP counter DR: 56*

Results for Cc1ccc(C(OCC(O)CNC(CO)C(O)c2ccc([N+](=O)[O-])cc2)c2ccccc2)cc1 (stereo unspecified) ?
MPTP block: 85*; MT1-MMP act inh: -4; SKN-1 inh: 6; ATG4B inh: 12; MPTP counter: -10; MPTP swell DR: 17*; MPTP counter DR: 62*

What do the screens show for `N#Cc1ccc(/C=C\c2nccc3c2[nH]c2ccccc23)cc1`?
MPTP block: 92*; MT1-MMP act inh: -24; SKN-1 inh: 9; ATG4B inh: -23; MPTP counter: 67*

What do the screens show for `CCOc1ccc(NC(=O)C(C)NC(=O)c2ccccc2Cl)cc1S(=O)(=O)N1CCCC1` (stereo unspecified)?
MPTP block: -2; MT1-MMP act inh: -2; SKN-1 inh: 10; ATG4B inh: 1

Results for Cc1cc(/C=C2\SC(=S)N(C)C2=O)c(C)n1-c1cccc(O)c1 ?
MPTP block: 66*; MT1-MMP act inh: -117; SKN-1 inh: 8; ATG4B inh: -2; MPTP counter: 66*

Results for COc1ccc(NS(=O)(=O)c2cc([N+](=O)[O-])ccc2N/N=C\c2c(C)[nH]c3ccccc23)cc1 ?
MPTP block: 2; MT1-MMP act inh: -150; SKN-1 inh: 25; ATG4B inh: 4

Results for Cc1nc2cc(CC(=O)O)ccc2o1 ?
MPTP block: -2; MT1-MMP act inh: 0; SKN-1 inh: -9; ATG4B inh: -9

How did COC(=O)c1c(NC(=O)C2CCCCC2)sc2c1CC(C)(C)NC2(C)C do in these assays?
MPTP block: 67*; MT1-MMP act inh: -4; SKN-1 inh: -9; ATG4B inh: -6; MPTP counter: -10; MPTP swell DR: 6.2*; MPTP counter DR: >80

How did Cc1ccc(N(CC(=O)N2CCN(C3CCCCC3)CC2)S(=O)(=O)c2cccnc2)cc1 do in these assays?
MPTP block: 1; MT1-MMP act inh: 2; SKN-1 inh: -3; ATG4B inh: 0

What do the screens show for `O=C(Nc1ccc(N2CCOCC2)cc1)Nc1ccc(Cl)c(Cl)c1`?
MPTP block: 93*; MT1-MMP act inh: 6; SKN-1 inh: 13; ATG4B inh: 5; MPTP counter: 80*

Results for CCOc1ccc(S(=O)(=O)n2cc(F)c(=O)[nH]c2=O)cc1[N+](=O)[O-] ?
MPTP block: -1; MT1-MMP act inh: -1; SKN-1 inh: 17; ATG4B inh: 8

Results for O=C(c1cccc(Oc2c(Cl)cccc2[N+](=O)[O-])c1)N1CCCCC1 ?
MPTP block: 0; MT1-MMP act inh: -1; SKN-1 inh: 2; ATG4B inh: 12

Results for CN(C)CCNc1oc(COc2ccc(-c3ccccc3)cc2)nc1C#N ?
MPTP block: 75*; MT1-MMP act inh: 2; SKN-1 inh: -3; ATG4B inh: 11; MPTP counter: -18; MPTP swell DR: 5.9*; MPTP counter DR: 54*

How did O=C(Cc1ccc(Cl)cc1Cl)Nc1ccc(OC(F)F)c(Cl)c1 do in these assays?
MPTP block: 74*; MT1-MMP act inh: 2; SKN-1 inh: 11; ATG4B inh: 0; MPTP counter: 84*

What do the screens show for `CCc1cccc(NC(=O)Cc2ccc([N+](=O)[O-])cc2)c1`?
MPTP block: 14; MT1-MMP act inh: 7; SKN-1 inh: 13; ATG4B inh: -19

Results for COc1cccc(C(C(=O)NC2CCCC2)N2CCN(c3cc(C)nc4ccccc34)CC2)c1OC (stereo unspecified) ?
MPTP block: 8; MT1-MMP act inh: 0; SKN-1 inh: 5

How did COc1cc(NC(=O)Cn2nc(C(F)(F)F)c(Br)c2C)cc([N+](=O)[O-])c1 do in these assays?
MPTP block: 85*; MT1-MMP act inh: 4; SKN-1 inh: 11; ATG4B inh: 40; MPTP counter: 82*

Results for CN(C)S(=O)(=O)c1ccc(NC(=O)CSc2ncnc3ccccc23)cc1 ?
MPTP block: 1; MT1-MMP act inh: -1; SKN-1 inh: -2; ATG4B inh: -9

How did COc1ccc2ccccc2c1/C=N/NC(=O)c1cccc(Br)c1 do in these assays?
MPTP block: 4; MT1-MMP act inh: 2; SKN-1 inh: 17; ATG4B inh: -12

What do the screens show for `O=C(CCc1ccccc1)NC(=S)Nc1cccc(Br)c1`?
MPTP block: 6; MT1-MMP act inh: 4; SKN-1 inh: -7; ATG4B inh: 13

Results for Cc1onc(-c2ccc(Cl)cc2)c1-c1ccnc(SCC(=O)Nc2cc(Cl)cc(Cl)c2)n1 ?
MPTP block: 50*; MT1-MMP act inh: -1; SKN-1 inh: 4; ATG4B inh: 0; MPTP counter: 51*

How did Cn1c(=O)c2c([nH]c(OCc3ccc(Cl)cc3Cl)[n+]2Cc2ccc(F)cc2)n(C)c1=O do in these assays?
MPTP block: 50*; MT1-MMP act inh: -6; SKN-1 inh: -2; ATG4B inh: 6; MPTP counter: 7; MPTP swell DR: >100; MPTP counter DR: >80

How did CCOC(=O)Cc1nnc2c(Nc3ccc(Cl)cc3)nc3nonc3n12 do in these assays?
MPTP block: 94*; MT1-MMP act inh: -8; SKN-1 inh: 3; ATG4B inh: -16; MPTP counter: 87*

Results for C=CCN1C=CC(=CC=C(C#N)C#N)C=C1 ?
MPTP block: -1; MT1-MMP act inh: -132; SKN-1 inh: 8; ATG4B inh: -1

Results for Cc1cccc(Nc2nc(Cl)ncc2F)c1C ?
MPTP block: 2; MT1-MMP act inh: -2; SKN-1 inh: 8; ATG4B inh: 8

How did CCCCCc1c(-c2ccccc2F)ncn1CCc1ccccc1OC do in these assays?
MPTP block: 4; MT1-MMP act inh: -8; SKN-1 inh: 29

Screens as filed in PubChem.
